According to ChEMBL document CHEMBL4706499, “PTG-0861: A novel HDAC6-selective inhibitor as a therapeutic strategy in acute myeloid leukaemia” (Eur J Med Chem, 2020):
Calls of active or inactive are those of the source. The rule behind the calls is not given here.

What was measured:
[1] = target: T1, Polyamine deacetylase HDAC10 (Homo sapiens, UniProt Q969S8); assay: Inhibition of recombinant full length human HDAC10 expressed in SF9 baculovirus using FAM- labelled acetylated peptide as substrate measured by Electrophoretic mobility shift assay
T1 sequence (Q969S8 whole entry): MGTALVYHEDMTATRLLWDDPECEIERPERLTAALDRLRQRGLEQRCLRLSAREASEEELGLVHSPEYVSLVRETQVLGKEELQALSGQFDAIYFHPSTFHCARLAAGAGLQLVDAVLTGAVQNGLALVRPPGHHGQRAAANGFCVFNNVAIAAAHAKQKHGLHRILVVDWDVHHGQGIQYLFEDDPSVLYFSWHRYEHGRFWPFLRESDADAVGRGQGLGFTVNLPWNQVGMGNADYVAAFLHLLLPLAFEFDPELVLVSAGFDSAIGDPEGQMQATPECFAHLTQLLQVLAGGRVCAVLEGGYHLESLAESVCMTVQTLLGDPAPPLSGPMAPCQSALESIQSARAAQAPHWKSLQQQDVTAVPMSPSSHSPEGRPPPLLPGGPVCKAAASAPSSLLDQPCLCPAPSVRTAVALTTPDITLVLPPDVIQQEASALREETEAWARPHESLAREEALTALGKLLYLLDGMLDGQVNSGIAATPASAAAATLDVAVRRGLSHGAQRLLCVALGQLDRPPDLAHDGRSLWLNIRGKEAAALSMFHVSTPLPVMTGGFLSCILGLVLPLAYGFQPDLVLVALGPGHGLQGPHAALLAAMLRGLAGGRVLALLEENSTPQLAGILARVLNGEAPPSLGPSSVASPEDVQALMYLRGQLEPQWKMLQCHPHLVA

MV4-11 [2] = assay: Induction of apoptosis in human MV4-11 cells assessed as early apoptotic cells at 2 microM measured after 18 hrs by Annexin V/Propidium iodide stain based Flow cytometry assay (reference value: 1.7%); type: functional
Histone deacetylase 2 = Histone deacetylase 2 (Homo sapiens, UniProt Q92769); assay: Inhibition of recombinant full length human HDAC2 expressed in SF9 baculovirus using FAM- labelled acetylated peptide as substrate measured by Electrophoretic mobility shift assay
Histone deacetylase 11 = target: T2, Histone deacetylase 11 (Homo sapiens, UniProt Q96DB2); assay: Inhibition of recombinant full length human HDAC11 expressed in SF9 baculovirus using FAM- labelled acetylated peptide as substrate measured by Electrophoretic mobility shift assay
T2 sequence (Q96DB2 whole entry): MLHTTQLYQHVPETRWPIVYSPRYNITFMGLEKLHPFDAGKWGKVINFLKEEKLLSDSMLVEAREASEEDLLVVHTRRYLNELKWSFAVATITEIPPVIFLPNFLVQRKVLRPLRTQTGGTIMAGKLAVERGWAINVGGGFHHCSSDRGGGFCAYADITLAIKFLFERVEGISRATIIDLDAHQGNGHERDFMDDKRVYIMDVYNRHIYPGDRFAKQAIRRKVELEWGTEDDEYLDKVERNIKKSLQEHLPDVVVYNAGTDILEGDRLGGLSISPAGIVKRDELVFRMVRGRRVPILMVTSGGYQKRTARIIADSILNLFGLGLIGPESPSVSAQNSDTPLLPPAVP

[3] = target: T3, Protein deacetylase HDAC6 (Homo sapiens) (UniProt Q9UBN7); assay: Inhibition of HDAC6 in human MV4-11 cells assessed as increase in acetylation of alpha tubulin at 0.5 uM measured after 6 hrs by Western blot assay relative to histone H4 acetylation; type: cell-based
T3 sequence (whole entry): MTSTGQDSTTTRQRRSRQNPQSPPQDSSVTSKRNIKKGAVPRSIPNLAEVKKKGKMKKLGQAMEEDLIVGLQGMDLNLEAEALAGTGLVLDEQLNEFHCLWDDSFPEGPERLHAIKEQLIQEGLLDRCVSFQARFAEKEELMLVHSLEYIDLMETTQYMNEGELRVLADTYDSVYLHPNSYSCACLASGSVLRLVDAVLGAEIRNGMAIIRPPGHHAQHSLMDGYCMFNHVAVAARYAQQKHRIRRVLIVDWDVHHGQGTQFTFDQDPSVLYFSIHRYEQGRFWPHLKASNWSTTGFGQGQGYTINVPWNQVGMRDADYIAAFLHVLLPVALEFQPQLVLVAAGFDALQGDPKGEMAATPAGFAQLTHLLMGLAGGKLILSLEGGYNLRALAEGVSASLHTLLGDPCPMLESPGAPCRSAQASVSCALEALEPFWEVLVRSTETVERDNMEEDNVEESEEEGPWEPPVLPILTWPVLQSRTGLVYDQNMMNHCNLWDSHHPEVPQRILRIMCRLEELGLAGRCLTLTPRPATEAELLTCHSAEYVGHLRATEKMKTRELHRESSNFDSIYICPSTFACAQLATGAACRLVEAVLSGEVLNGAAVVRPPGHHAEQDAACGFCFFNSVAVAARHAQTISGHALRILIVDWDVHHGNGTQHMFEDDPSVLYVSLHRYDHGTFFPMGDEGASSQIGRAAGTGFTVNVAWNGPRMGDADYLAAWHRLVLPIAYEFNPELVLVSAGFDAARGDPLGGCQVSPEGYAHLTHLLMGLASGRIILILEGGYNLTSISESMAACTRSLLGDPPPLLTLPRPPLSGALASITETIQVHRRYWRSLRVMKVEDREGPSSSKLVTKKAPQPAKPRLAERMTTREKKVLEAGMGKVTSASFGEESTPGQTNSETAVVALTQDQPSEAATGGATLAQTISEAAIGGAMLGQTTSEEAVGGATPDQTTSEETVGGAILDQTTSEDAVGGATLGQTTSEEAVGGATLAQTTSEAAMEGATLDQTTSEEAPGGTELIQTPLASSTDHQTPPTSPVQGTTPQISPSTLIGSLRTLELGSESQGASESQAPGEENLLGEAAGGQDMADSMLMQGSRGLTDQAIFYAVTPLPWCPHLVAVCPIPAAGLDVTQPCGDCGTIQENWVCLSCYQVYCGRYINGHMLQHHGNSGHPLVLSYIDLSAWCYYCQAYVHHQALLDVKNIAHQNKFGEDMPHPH
Procedure, shortened: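 MV4-11 cells were exposed to a range of concentrations for 6 h. Protein extracts were run on SDS-PAGE and immunoblotted for acetylated α-tubulin, acetylated histone H3 and acetylated histone H4, with HSC70 as the loading reference. A representative blot of three independent experiments is shown.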

Histone deacetylase 5 = Histone deacetylase 5 (Homo sapiens, UniProt Q9UQL6); assay: Inhibition of recombinant full length human HDAC5 expressed in SF9 baculovirus using FAM- labelled acetylated peptide as substrate measured by Electrophoretic mobility shift assay
MV4-11 [4] = assay: Induction of apoptosis in human MV4-11 cells assessed as early apoptotic cells at 0.25 microM measured after 18 hrs by Annexin V/Propidium iodide stain based Flow cytometry assay (reference value: 1.7%); type: functional
Histone deacetylase 3 = Histone deacetylase 3 (Homo sapiens, UniProt O15379); assay: Inhibition of recombinant full length human HDAC3 expressed in SF9 baculovirus using FAM- labelled acetylated peptide as substrate measured by Electrophoretic mobility shift assay
[5] = Cytotoxicity against human MRC9 cells measured after 72 hrs by spectrophotometer method; type: cell-based; details: MRC9, 72 h

Chain of Histone deacetylase 5 (Q9UQL6 whole entry): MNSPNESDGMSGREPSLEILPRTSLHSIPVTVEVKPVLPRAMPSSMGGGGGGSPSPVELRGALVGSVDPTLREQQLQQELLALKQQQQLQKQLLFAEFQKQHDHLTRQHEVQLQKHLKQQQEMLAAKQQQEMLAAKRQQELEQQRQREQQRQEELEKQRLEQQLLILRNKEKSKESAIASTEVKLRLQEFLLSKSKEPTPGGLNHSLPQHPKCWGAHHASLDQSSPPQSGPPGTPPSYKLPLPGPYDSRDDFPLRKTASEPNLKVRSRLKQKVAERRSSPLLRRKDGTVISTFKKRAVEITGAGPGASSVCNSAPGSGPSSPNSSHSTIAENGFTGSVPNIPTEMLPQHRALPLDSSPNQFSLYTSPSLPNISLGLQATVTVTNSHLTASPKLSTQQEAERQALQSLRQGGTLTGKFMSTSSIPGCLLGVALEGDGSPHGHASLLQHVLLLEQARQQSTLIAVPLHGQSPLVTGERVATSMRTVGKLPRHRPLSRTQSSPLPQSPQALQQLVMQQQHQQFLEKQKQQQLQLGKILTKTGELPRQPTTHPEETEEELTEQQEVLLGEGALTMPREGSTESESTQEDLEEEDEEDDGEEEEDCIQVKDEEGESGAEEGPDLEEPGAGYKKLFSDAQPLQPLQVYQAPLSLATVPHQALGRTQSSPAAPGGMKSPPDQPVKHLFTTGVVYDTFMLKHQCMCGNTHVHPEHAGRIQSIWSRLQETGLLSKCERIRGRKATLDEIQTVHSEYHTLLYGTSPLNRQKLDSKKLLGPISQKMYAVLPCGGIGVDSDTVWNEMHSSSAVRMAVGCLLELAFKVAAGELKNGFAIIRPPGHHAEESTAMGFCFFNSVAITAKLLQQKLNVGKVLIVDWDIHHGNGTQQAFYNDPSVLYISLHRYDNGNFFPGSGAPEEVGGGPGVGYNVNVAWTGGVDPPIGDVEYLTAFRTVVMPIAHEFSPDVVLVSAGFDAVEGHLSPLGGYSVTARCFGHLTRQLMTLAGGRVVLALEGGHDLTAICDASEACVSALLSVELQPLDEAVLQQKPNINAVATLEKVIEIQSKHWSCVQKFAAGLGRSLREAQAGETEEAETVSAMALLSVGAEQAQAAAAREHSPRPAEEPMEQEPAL
Chain of Histone deacetylase 3 (O15379 whole entry): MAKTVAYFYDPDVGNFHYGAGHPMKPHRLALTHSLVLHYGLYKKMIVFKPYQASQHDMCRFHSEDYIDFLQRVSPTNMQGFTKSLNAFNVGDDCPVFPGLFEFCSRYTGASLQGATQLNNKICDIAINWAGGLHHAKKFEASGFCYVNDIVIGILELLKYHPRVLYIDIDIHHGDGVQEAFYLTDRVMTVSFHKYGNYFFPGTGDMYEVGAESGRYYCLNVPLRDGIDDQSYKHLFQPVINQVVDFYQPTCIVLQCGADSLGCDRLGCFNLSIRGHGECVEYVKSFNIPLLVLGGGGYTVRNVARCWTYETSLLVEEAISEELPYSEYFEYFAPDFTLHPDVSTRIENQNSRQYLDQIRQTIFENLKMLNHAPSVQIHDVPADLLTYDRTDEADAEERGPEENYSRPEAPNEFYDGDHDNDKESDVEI
Chain of Histone deacetylase 2 (Q92769 whole entry): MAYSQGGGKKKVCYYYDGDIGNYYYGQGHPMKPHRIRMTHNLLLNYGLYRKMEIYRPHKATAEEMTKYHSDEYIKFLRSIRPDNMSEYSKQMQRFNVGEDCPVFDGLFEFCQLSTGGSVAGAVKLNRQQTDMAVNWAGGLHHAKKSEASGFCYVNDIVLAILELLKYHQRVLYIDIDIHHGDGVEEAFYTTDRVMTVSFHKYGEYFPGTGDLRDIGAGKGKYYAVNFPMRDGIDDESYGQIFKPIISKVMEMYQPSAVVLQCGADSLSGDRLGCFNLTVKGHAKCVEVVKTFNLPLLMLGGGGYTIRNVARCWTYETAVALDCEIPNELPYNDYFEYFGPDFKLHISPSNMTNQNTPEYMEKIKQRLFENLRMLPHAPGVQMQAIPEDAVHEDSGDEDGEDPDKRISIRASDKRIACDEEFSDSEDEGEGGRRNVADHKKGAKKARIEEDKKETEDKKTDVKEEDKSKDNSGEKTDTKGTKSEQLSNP

O=C(NO)c1ccc(CNC(=O)c2c(F)c(F)c(F)c(F)c2F)cc1 showed an IC50 [1] of over 1000 nM, an Activity (MV4-11 [2]) of 7.73% and an IC50 (Histone deacetylase 2) of over 1000 nM. The IC50 (Histone deacetylase 11) was over 1000 nM, the inhibition [3] was “Active” and the IC50 (Histone deacetylase 5) was over 1000 nM. It also gave an Activity (MV4-11 [4]) of 1.69%, an IC50 (Histone deacetylase 3) of 215 nM and an IC50 [5] of over 50000 nM.
